Legend:
[1] = Inhibition of Na+/K+-ATPase (unknown origin) by luminescent ADP detection assay; design: species or system Homo sapiens
Outline: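 NKA activity read as ADP formed, by luminescent ADP detection (ADP-Glo Max). IC50 is the concentration giving 50% inhibition of NKA activity. In vitro measurements were run in triplicate and are representative of three independent experiments.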

OVCAR-5 = assay: Cytotoxicity against human OVCAR-5 cells assessed as inhibition of cell viability incubated for 72 hrs by celltiter-blue cell viability assay; assay type: functional, cell-based; conditions: OVCAR-5, 72 h
Outline: (§1)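 Cells grown in RPMI 1640 or DMEM with 10% FBS, penicillin 100 units/mL and streptomycin 100 μg/mL. Treated with compounds for 72 h; vehicle negative control, paclitaxel positive control. Viability read by CellTiter-Blue absorbance. IC50 relative to vehicle control by nonlinear regression; triplicate measurements, representative of three independent experiments.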

MDA-MB-231 = assay: Cytotoxicity against human MDA-MB-231 cells assessed as inhibition of cell viability incubated for 72 hrs by celltiter-blue cell viability assay; assay type: functional, cell-based; conditions: MDA-MB-231, 72 h; outline: as §1
MDA-MB-435 = assay: Cytotoxicity against human MDA-MB-435 cells assessed as inhibition of cell viability incubated for 72 hrs by celltiter-blue cell viability assay; assay type: functional, cell-based; conditions: MDA-MB-435, 72 h; outline: as §1
OVCAR-3 = assay: Cytotoxicity against human OVCAR-3 cells assessed as inhibition of cell viability incubated for 72 hrs by celltiter-blue cell viability assay; assay type: functional, cell-based; conditions: OVCAR-3, 72 h; outline: as §1
HT-29 = assay: Cytotoxicity against human HT-29 cells assessed as inhibition of cell viability incubated for 72 hrs by celltiter-blue cell viability assay; assay type: functional, cell-based; conditions: HT-29, 72 h; outline: as §1

Row | Structure (SMILES) | IC50 [1] [µM] | IC50 (OVCAR-5) [µM] | IC50 (MDA-MB-231) [µM] | IC50 (MDA-MB-435) [µM] | IC50 (OVCAR-3) [µM] | IC50 (HT-29) [µM]
1 | C[C@H]1O[C@@H](O[C@H]2[C@@H](O)C[C@H](O[C@H]3[C@@H](O)C[C@H](O[C@H]4CC[C@@]5(C)[C@H](CC[C@@H]6[C@@H]5CC[C@]5(C)[C@@H](C7=CC(=O)OC7)CC[C@]65O)C4)O[C@@H]3C)O[C@@H]2C)C[C@H](O)[C@@H]1O [DIGITOXIN] | 0.46 | – | – | – | – | –
2 | CO[C@H]1C[C@H](O[C@H]2CC[C@@]3(C)[C@@H](C2)C[C@@H]2O[C@]24[C@@H]3[C@H](OC(C)=O)C(=O)[C@]2(C)[C@@H](C3=CC(=O)OC3)CC[C@]42O)O[C@@H](C)[C@@H]1OC(C)=O | > 100 | > 10 | > 10 | > 10 | > 10 | > 10
3 | CO[C@H]1C[C@H](O[C@H]2CC[C@@]3(C)[C@@H](C2)C[C@@H]2O[C@]24[C@@H]3[C@H](O)C(=O)[C@]2(C)[C@H](C3=CC(=O)OC3)CC[C@]42O)O[C@@H](C)[C@@H]1O | 40 | > 10 | > 10 | > 10 | 7 | > 10
4 | CC(=O)O[C@H]1C(=O)[C@@]2(C)[C@H]([C@H](OC(=O)c3ccccc3)[C@]3(O)C[C@H](OC(=O)[C@H](O)[C@@H](NC(=O)c4ccccc4)c4ccccc4)C(C)=C1C3(C)C)[C@]1(OC(C)=O)CO[C@@H]1C[C@@H]2O [PACLITAXEL] | – | – | – | – | – | 0.0034
5 | C[C@]12CC[C@H]3[C@@H](C=CC4=CC(=O)[C@H](O)C[C@@]43C)[C@@H]1CC[C@@H]2C(=O)O | > 100 | > 10 | > 10 | > 10 | > 10 | > 10
6 | C[C@]12CC[C@H]3[C@@H](C=CC4=CC(=O)[C@H](O)C[C@@]43C)[C@@H]1CC[C@@H]2C(=O)CO | – | > 10 | > 10 | > 10 | > 10 | > 10
